Experimental data from paper PMC2643122 (Molecular Microbiology, 2008).
Entries after “also recorded” stand apart in the source; their conditions may differ. Where no end group is shown, it is not given here.

Experiments:
rSsa2p [1] = molecular target: T1, rSsa2p (Candida albicans, UniProt P46587); assay: Limited thermolysin proteolysis of cross-linked rSsa2p–BHst 5 complexes; format: binding; conditions: thermolysin 5 μg ml^−1, 30°C, 1 h; silver-stained 15% SDS-PAGE
C. albicans [2] = assay: Candidacidal assay of Hst 5; format: cell-based, Candida albicans
Procedure, shortened: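 Strains (integrated at RP10 in ssa2Δ background) grown overnight in YPD with uridine 50 μg ml−1 at 30°C, washed twice in 10 mM NaPB, resuspended to 10^6 cells ml−1. Exposed to 15 μM Hst 5, 1 h, 30°C, 250 r.p.m. Diluted, 500 cells plated on YPD agar, 48 h room temperature. Percent death versus buffer-only cells. Three independent transformants per mutant; each assay repeated ≥3 times.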

C. albicans [3] = assay: Hst 5 translocation assay; format: cell-based, Candida albicans
Procedure, shortened: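 Early log-phase cells (1 × 10^8) were washed twice and suspended in 1 ml 10 mM NaPB, then given biotinylated Hst 5 (15 μM final) for 30 min at room temperature. Washed cells were pelleted at 3 300 g, 4°C, glass-bead disrupted and spun 15 700 g, 10 min. Cytosolic protein (10 μg) was separated by 16% Tricine SDS-PAGE, blotted with streptavidin-HRP, detected by ECL and quantified densitometrically. Means ± standard errors of triplicate independent assays.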

rSsa2p [4] = molecular target: T1, rSsa2p; assay: FPLC gel filtration determination of dissociation constants; format: binding
Candida albicans = conditions: cited from earlier work
[5] = ref Li et al., 2006; cited from earlier work
human tissues = conditions: discussion statement without its own reference; cited from earlier work
C. albicans Ssa2p = conditions: ref Li et al., 2006; cited from earlier work
yeast cells = conditions: ref Koshlukova et al., 2000; Vylkova et al., 2007; cited from earlier work
DnaK = conditions: 2001, cited from earlier work; for binding by bacterial DnaK related to uptake and killing: ref Kragol et al.

T1 sequence (P46587 whole entry): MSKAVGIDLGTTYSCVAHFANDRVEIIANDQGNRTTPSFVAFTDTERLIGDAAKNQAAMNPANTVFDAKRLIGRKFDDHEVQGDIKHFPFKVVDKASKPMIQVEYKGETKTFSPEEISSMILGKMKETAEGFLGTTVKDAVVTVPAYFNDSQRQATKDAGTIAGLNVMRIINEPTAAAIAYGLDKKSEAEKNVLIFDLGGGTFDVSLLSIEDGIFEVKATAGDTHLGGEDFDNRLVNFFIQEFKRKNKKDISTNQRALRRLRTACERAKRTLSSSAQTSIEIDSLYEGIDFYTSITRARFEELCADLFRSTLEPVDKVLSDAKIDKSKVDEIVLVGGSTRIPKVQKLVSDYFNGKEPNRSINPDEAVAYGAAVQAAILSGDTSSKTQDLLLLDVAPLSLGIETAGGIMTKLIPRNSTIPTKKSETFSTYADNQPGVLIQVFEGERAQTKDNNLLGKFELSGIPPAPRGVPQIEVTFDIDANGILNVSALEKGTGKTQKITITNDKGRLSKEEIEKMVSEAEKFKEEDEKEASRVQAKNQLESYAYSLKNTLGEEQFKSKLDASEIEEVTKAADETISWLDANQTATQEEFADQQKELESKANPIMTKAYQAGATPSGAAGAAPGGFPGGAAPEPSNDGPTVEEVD

## C[C@H](NC(=O)[C@H](Cc1cnc[nH]1)NC(=O)[C@H](CO)NC(=O)[C@@H](N)CC(=O)O)C(=O)N[C@@H](CCCCN)C(=O)N[C@@H](CCCNC(=N)N)C(=O)N[C@@H](Cc1cnc[nH]1)C(=O)N[C@@H](Cc1cnc[nH]1)C(=O)NCC(=O)N[C@@H](Cc1ccc(O)cc1)C(=O)N[C@@H](CCCCN)C(=O)N[C@@H](CCCNC(=N)N)C(=O)N[C@@H](CCCCN)C(=O)N[C@@H](Cc1ccccc1)C(=O)N[C@@H](Cc1cnc[nH]1)C(=O)N[C@@H](CCC(=O)O)C(=O)N[C@@H](CCCCN)C(=O)N[C@@H](Cc1cnc[nH]1)C(=O)N[C@@H](Cc1cnc[nH]1)C(=O)N[C@@H](CO)C(=O)N[C@@H](Cc1cnc[nH]1)C(=O)N[C@@H](CCCNC(=N)N)C(=O)NCC(=O)N[C@@H](Cc1ccc(O)cc1)C(=O)O [Hst 5, Histatin 5]
rSsa2p [1]
  effect of binding on thermolysin digestion sites of rSsa2p: substantially alters available thermolysin digestion sites exposed for enzymatic cleavage
C. albicans [2]; P1 mutant Ssa2(150−156A3) as printed, 15 μM Hst 5, 1 h at 30°C
  reduction in cellular killing, Ssa2 150−156 mutant strain: approximately 20%
C. albicans [2]; P1 mutant, result in words, 15 μM Hst 5, 1 h at 30°C
  loss of killing function, Ssa2(150−156A4) strain: mild to moderate loss of function
C. albicans [2]; T2 mutant with defective cell wall secretion of Ssa2p, 15 μM Hst 5, 1 h at 30°C
  killing, Ssa2(334−338A3) strain: reduced Hst 5 translocation and killing to levels of the ssa2Δ knockout; also recorded: significant loss of cytotoxic and transport functions
C. albicans [2]; downstream T1 mutant, 15 μM Hst 5, 1 h at 30°C
  killing, Ssa2(131−135A3) strain: reduced, but did not prevent Hst 5 killing and intracellular uptake; also recorded: mild to moderate loss of function
C. albicans [2]; spot 32 region, data not shown
  effect of mutations within Ssa2(342–355) on killing: did not alter Hst 5 killing or translocation
C. albicans [3]; BHst 5 15 μM, NaPB, room temperature
  time course of translocation: Translocation happens very rapidly following only 5 min incubation; also recorded: the majority of Hst 5 is translocated intracellularly after 30 min
C. albicans [3]; P1 mutant Ssa2(150−156A3) as printed, BHst 5 15 μM
  reduction in Hst 5 translocation, Ssa2 150−156 mutant strain: approximately 20%
C. albicans [3]; T2 mutant with defective cell wall secretion of Ssa2p, BHst 5 15 μM
  intracellular translocation, Ssa2(334−338A3) strain: reduced Hst 5 translocation and killing to levels of the ssa2Δ knockout
C. albicans [3]; downstream T1 mutant, BHst 5 15 μM
  intracellular translocation, Ssa2(131−135A3) strain: reduced, but did not prevent Hst 5 killing and intracellular uptake
C. albicans [3]; spot 32 region, data not shown
  effect of mutations within Ssa2(342–355) on translocation: did not alter Hst 5 killing or translocation
C. albicans [3]; ssa2Δ
  uptake in Ssa2p deletion mutants: reduced but measurable uptake
rSsa2p [4]; gel filtration with ATP or ADP
  competition for nucleotide binding sites in Ssa2p: does not compete for nucleotide binding sites in Ssa2p
rSsa2p [4]; presence of nucleotides, gel filtration
  fold improvement of binding affinity by nucleotides: 10 -fold
Candida albicans; SSA1 knockout, ref Li et al., 2006
  resistance of SSA1 knockouts to Hst 5: only mildly resistant
Candida albicans; SSA2 deletion, ref Li et al., 2006
  intracellular uptake and killing in C. albicans SSA2 deletion mutants: significantly reduced
Candida albicans; associated with oral candidiasis, background statement without its own reference
  fungicidal activity for Candida albicans and other fungal pathogens: strongly fungicidal
Candida albicans; pre-treatment of cells, ref Zhu et al., 2006
  inhibition of Hst 5 killing by drugs blocking endocytosis: inhibited by pre-treatment of cells with drugs blocking endocytosis
Candida albicans; ref Dong et al., 2003, Jang et al., 2008
  salt sensitivity: salt sensitive
[5]
  self-aggregation: high propensity for self-aggregation
Human tissues
  toxicity to human tissues: without being toxic to human tissues
C. albicans Ssa2p
  association with Ssa2p compared with Ssa1p: stronger association
Yeast cells
  selective leakage of intracellular ions and ATP: induces selective leakage of intracellular ions and ATP from yeast cells

## pyrrhocoricin: cationic antimicrobial peptide (VDKGSYLPRPTPPRPIYNRN; ends and bridges not checked; UniProt P37362 1-20, looked up)
DnaK
  binding by bacterial DnaK related to uptake and killing: shown to be related to their intracellular uptake and killing functions
DnaK; ref Otvos et al., 2000, Kragol et al.
  probable interaction site on DnaK: C-terminal variable region of the lid domain outside the conventional peptide binding region

## drosocin: cationic antimicrobial peptide (GKPRPYSPRPTSHPRPIRV; ends and bridges not checked; UniProt P36193 22-40, looked up)
DnaK
  binding by bacterial DnaK related to uptake and killing: shown to be related to their intracellular uptake and killing functions

## human β defensin 2
Candida albicans; ref Vylkova et al., 2006
  killing of candidal cells via uptake mechanism involving Ssa proteins: can kill candidal cells
